According to article PMC7141409 (Journal of biomolecular NMR, 2019):

B1: PPIB: petidyl-prolyl isomerase B from E. coli (Uniprot entry P23869) (protein, UniProt P23869 1-164, looked up)
Peptidyl-prolyl cis-trans …: MVTFHTNHGDIVIKTFDDKAPETVKNFLDYCREGFYNNTIFHRVINGFMIQGGGFEPGMKQKATKEPIKNEANNGLKNTRGTLAMARTQAPHSATAQFFINVVDNDFLNFSGESLQGWGYCVFAEVVDGMDVVDKIKGVATGRSGMHQDVPKEDVIIESVTVSE
B2: OsIAA11 P106L: OsIAA11 P106L mutation (directly adjacent to the W104-P105 peptide bond) (protein, UniProt Q75GK0 1-233, looked up, variant P106L)
Auxin-responsive protein IAA11: MAGLGFDETELRLGLPGAGELAARSSGKRGFAETIDLKLKLQPAAPAAVSGEEGAQEDKEDADAAAAAADEKMSMKRSASQSSVVTAEPDPDKPRAPKAQVVGWPLVRSFRKNVLAEKCKAAALVKVSMDGAPYLRKIDVAMYKSYPELSMAFQNMFTSFTIGKCGSHQQLKESNKLRDDLEYVPTYEDKDGDWMLVGDVPWEMFVESCKRLRIMKGSEAIGLAPRAVEKCKS

Tests used:
[1] = system: ^15N-OsIAA11^72−125 (W104-P105 peptide bond); test: Nzz-exchange: catalyzed cis-trans exchange of W104-P105; assay type: biochemical, rice
In short: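 15N-labeled OsIAA11 72–125 substrate (800μM) with 16μM enzyme (LRT2 mutant or homolog) in NMR buffer (50mM KCl, 20mM KPO4, 3mM TCEP, 5mM NaN3, 0.1% protease inhibitor cocktail, pH=6.67). Protein concentrations were set by A280 using theoretical extinction coefficients. Nzz-exchange spectra were processed to give the observed cis-trans exchange rate (kexobs) of the W104-P105 bond with uncertainties.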

[2] = Succinyl-Ala-Ala-Pro-Phe-NH-Mec; cited from earlier work
rice = rice strain with OsIAA11 P106L; cited from earlier work
[3] = system: E3 ubiquitin ligase SCF^TIR1; details: rice strain with OsIAA11 P106L; cited from earlier work

Row | Molecule | Nzz exchange crosspeaks / activity ([1]; 16μM enzyme, 800μM OsIAA11^72–125) | Nzz-measured kexobs ([1]; 1H-15N Nzz exchange, 16μM enzyme, 800μM OsIAA11^72–125, NMR buffer pH=6.67) | Activity relative to WT LRT2 on OsIAA11 ([1]; Nzz, % of WT LRT2 activity) | kcat/Km relative to hCypA [2] | Lateral root development (rice) | Proteasomal degradation [3]
1 | B1 | clear exchange crosspeaks | 0.37 ± 0.04 s⁻¹ | 60% | more than an order of magnitude higher kcat/Km than hCypA |  | 
2 | B2 |  |  |  |  | no induction of lateral root development | evades proteasomal degradation
